# Data reported in PubChem BioAssay.
# The source made the active and inactive calls.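 The calls were made as follows, unless noted: active = fluorescence slope higher than the sample average by over 3 SD (cut at about -0.22 in these data, passing the limit was not always enough); inactive = the rest.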
# Legend:
# [1] = inhibitors of TNFa-induced NFkB p65 translocation, primary screen, imaging, HUVEC, MLSMR starter and 10KST1 sets (AID 438;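 active = inhibition above 20% together with a positive visual image hit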;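 also: compound added about 3h40 before a 20 min TNFalpha stimulation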;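 as to inhibition: signal is the nuclear over cytoplasmic p65 intensity ratio per well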); conditions: HUVEC TNFa-induced p65 nuclear translocation; cell count: measured here: nuclei count (cytotoxicity indicator), at 2.08 µM; inhibition: at 2 µM, stronger effect = higher value, 0% TNFa-plus-vehicle, 100% no-TNFa wells
# [2] = reduction of polyQ htt aggregates in cells – imaging, exon1htt(103Q)mCFP cells, high-content imaging, primary screen (AID 483;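 active = visual image review flags a hit and inhibition of aggregation exceeds 20%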;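 also: compound exposure lasted 3 days before fixation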;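 as to nuclei count: percent of the per-plate median nuclei count of sample wells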); conditions: exon1htt(103Q)mCFP cell line, aggregate imaging, at 2 µM; inhibition of aggregation: stronger effect = higher value; nuclei count: measured here: cell count, toxicity
# [3] = endothelial E-selectin expression blockers – imaging, HUVEC, immunofluorescence, MLSMR starter and 10KST1 sets, primary screen (AID 487;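 active = visually confirmed hit in the image check and inhibition above 20%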;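 as to inhibition: signal is fraction of cell area covered by stained E-selectin grains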;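 as to nuclei count: 100% = median nuclei count of all wells on the same plate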); conditions: HUVEC TNFalpha-induced E-selectin immunofluorescence imaging, at 2 µM; inhibition: stronger effect = higher value; nuclei count: measured here: cell number, toxicity
# [4] = molecular target: Voltage-gated potassium channel subunit beta-2 (Rattus norvegicus) (UniProt P62483); experiment: inhibitors of rat Kvbeta2 reductase activity – biochemical, NADPH fluorescence, primary screen (AID 622); conditions: recombinant KvBeta, 4-cyanobenzaldehyde reduction, at 10 µM, stronger effect = higher value;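 also: slope of raw intensity against log time taken from 70 to 1610 s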
# [5] = molecular target: Voltage-gated potassium channel subunit beta-2 (Rattus norvegicus) (UniProt P62483); experiment: enhancers of rat Kvbeta2 NADPH turnover – biochemical, NADPH fluorescence, primary screen (AID 623;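 active = NADPH fluorescence slope more negative than the mean of all samples by about 3 SD, 99.7% confidence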;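 also: fluorescence intensity change per second fitted from 20 to 320 s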); conditions: Recombinant KvBeta, NADPH fluorescence decrease slope, 10 min; at 10 µM; stronger effect = lower value
# [6] = molecular target: Muscarinic acetylcholine receptor M4 (Homo sapiens) (UniProt P08173); experiment: M4-linked GIRK flux change, two-sided – cell-based, HEK293 M4/GIRK, thallium flux, BTC-AM, M4 allosteric agonist project, primary screen (AID 625;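 active = fluorescence slope after compound addition differing from the mean of all tested samples at 99.7% confidence, mostly higher but some lower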;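 also: thallium influx through GIRK channels coupled to M4 in HEK293 cells with BTC-AM dye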); conditions: at 10 µM, actives lie on both sides
# In short: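 assay system = HEK293 cells with M4 receptor and GIRK channels | medium = pH 7.3 thallium assay buffer | doses = 10 µM final, single point | timing = cells overnight at 37 °C, BTC-AM loading 1 h, reads 2 min total | signal = BTC-AM fluorescence, 1 Hz kinetic reads | read-out = post-addition slope, 15–24 s, of baseline-normalized fluorescence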
# [7] = blockers of RIG-like receptor reporter activation – cell-based, Sendai virus stimulus, luciferase, 10K MLSCN set, TLR/RLR signaling modifier project, primary screen (AID 602276;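 active = inhibition at or above 50% at 10 µM; inactive = inhibition below 50%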;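 also: firefly luciferase from ISG56 promoter only with Renilla not read in this screen; 0% = Sendai virus plus DMSO and 100% = medium plus DMSO without virus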); conditions: HEK293 RL24 IRF3 luciferase reporter, at 10 µM, stronger effect = higher value
# [8] = TLR3 IRF3 reporter activation blockers – cell-based, poly I:C stimulus, luciferase, 10K MLSCN set, primary screen (AID 602277;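 active = inhibition of the reporter signal at or above 50%; inactive = inhibition below 50%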); conditions: HEK293-TLR3 RL24 IRF3 luciferase reporter, at 10 µM, stronger effect = higher value
# Sequence of Muscarinic acetylcholine receptor M4 (Homo sapiens) (P08173 whole entry, looked up): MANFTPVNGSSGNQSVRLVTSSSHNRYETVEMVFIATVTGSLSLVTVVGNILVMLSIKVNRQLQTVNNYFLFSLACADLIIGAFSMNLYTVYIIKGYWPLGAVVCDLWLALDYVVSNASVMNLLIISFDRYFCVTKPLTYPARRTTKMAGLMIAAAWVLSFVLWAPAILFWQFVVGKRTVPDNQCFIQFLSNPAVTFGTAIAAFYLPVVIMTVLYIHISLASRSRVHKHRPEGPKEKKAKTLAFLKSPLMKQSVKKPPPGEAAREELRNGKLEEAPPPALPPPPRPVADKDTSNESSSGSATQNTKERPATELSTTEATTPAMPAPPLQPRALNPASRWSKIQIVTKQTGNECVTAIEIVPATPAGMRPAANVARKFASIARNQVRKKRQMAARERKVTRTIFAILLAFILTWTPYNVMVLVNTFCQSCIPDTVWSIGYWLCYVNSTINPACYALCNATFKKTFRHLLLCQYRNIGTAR
# Sequence of Voltage-gated potassium channel subunit beta-2 (Rattus norvegicus) (P62483 whole entry, looked up): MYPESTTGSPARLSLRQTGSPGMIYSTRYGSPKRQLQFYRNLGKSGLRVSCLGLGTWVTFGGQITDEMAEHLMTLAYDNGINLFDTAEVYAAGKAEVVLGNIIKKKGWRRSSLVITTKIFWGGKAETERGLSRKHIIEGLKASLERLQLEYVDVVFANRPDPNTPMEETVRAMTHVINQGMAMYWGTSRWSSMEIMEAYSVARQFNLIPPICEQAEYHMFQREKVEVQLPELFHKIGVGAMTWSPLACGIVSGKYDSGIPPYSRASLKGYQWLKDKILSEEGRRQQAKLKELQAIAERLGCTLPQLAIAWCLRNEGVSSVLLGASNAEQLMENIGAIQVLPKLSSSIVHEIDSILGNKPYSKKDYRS
SMILES,cell count [1],inhibition [1],inhibition of aggregation [2],nuclei count [2] [%],inhibition [3],nuclei count [3] [%],fluorescence slope [4],NADPH fluorescence slope [5],fluorescence slope [6],inhibition [7],inhibition [8]
Cc1nc2ccccc2cc1C(=O)NCc1ccco1,387,3.2% (inactive),-3.6% (inactive),75.3,-278% (inactive),126,-0.53 (inactive),-3.7e-05 (inactive),0.00494 (inactive),1.46% (inactive),0.0614% (inactive)
COc1ccc(-n2ncc3c(NCc4ccccn4)ncnc32)cc1,463,-1.9% (inactive),7.6% (inactive),94,14.4% (inactive),102,-0.541 (inactive),-4e-05 (inactive),0.0051 (inactive),-12.7% (inactive),-61.6% (inactive)
Cc1ccc(NC2c3ncccc3C(=O)N2C2CCCCC2)cc1C (stereo not drawn),465,0.7% (inactive),-11.9% (inactive),119,-28% (inactive),102,-0.276 (inactive),-8.5e-06 (inactive),0.00562 (inactive),1.86% (inactive),7.53% (inactive)
COc1c2ccoc2nc2c(OC)c(OCC(O)C(C)(C)O)ccc12 (stereo not drawn),411,-1.6% (inactive),-14.6% (inactive),101,-62.9% (inactive),138,-0.11 (inactive),-1.8e-05 (inactive),0.00374 (inactive),15.7% (inactive),7.86% (inactive)
O=C(CCSc1ccccc1)N1CCN(C(=O)c2ccco2)CC1,462,-11.1% (inactive),2% (inactive),102,-29.7% (inactive),97.1,-0.603 (inactive),-3.1e-05 (inactive),0.0052 (inactive),-23.3% (inactive),-56% (inactive)
CCC(Sc1ccc(C(=O)O)cc1)C(=O)O (stereo not drawn),319,-1.8% (inactive),-13.8% (inactive),110,-40.5% (inactive),109,-0.566 (inactive),-2.4e-05 (inactive),0.0053 (inactive),1.75% (inactive),7.14% (inactive)
C=CCOc1ccc(C2C(C(=O)c3ccco3)=C(O)C(=O)N2Cc2cccnc2)cc1 (stereo not drawn),341,-7.7% (inactive),-11.2% (inactive),107,-61.9% (inactive),103,-0.543 (inactive),-0.000128 (inactive),0.00458 (inactive),17.4% (inactive),14.5% (inactive)
CCOc1cccc(Oc2ccc(C(F)(F)F)cn2)c1,664,-8% (inactive),-17.4% (inactive),120,8.4% (inactive),97.3,-0.526 (inactive),1.7e-05 (inactive),0.00424 (inactive),5.91% (inactive),3.43% (inactive)
Cn1c(=O)c(NC(=O)c2ccccc2)c2n(c1=S)CCCCC2,359,-5.7% (inactive),13.7% (inactive),95.3,-17% (inactive),107,-0.57 (inactive),-1.1e-05 (inactive),0.00647 (inactive),16.3% (inactive),20% (inactive)
COc1ccccc1-c1c(C)nn2c(C)c(C(C)=O)cnc12,768,-0.8% (inactive),13.5% (inactive),97,96.7% (active),81.4,-0.611 (inactive),-3.6e-05 (inactive),0.00778 (inactive),17.1% (inactive),14.2% (inactive)
COc1ccc2c(c1)C(=NO)c1cc(OC)ccc1-2,667,-26.7% (inactive),15.4% (inactive),101,-48.8% (inactive),116,-0.373 (inactive),-8e-05 (inactive),0.00525 (inactive),-23.1% (inactive),-28.9% (inactive)
COC(=O)c1oc2ccc(OC)cc2c1N,669,5.5% (inactive),18.1% (inactive),85.1,-4.2% (inactive),101,-0.523 (inactive),5.1e-06 (inactive),0.00575 (inactive),-31.8% (inactive),-55% (inactive)
CC(=O)c1cccc(NC(=O)N2CCCC2C(=O)NCc2ccc(C)cc2)c1 (stereo not drawn),537,-4.9% (inactive),6.2% (inactive),102,-6.3% (inactive),120,-0.216 (inactive),-5.5e-06 (inactive),0.00664 (inactive),14.1% (inactive),23.1% (inactive)
COc1ccc2nc(C)cc(N3CCOCC3)c2c1,401,-8.1% (inactive),-8% (inactive),104,-34.7% (inactive),84.3,-0.484 (inactive),-0.000239 (inactive),0.0041 (inactive),16.2% (inactive),18.7% (inactive)
CCOC(=O)CCC(=O)Nc1ccc(S(=O)(=O)N2CCCC2)cc1,720,-3% (inactive),3.2% (inactive),98.3,-15.9% (inactive),126,-0.468 (inactive),2.8e-05 (inactive),0.00707 (inactive),-1.78% (inactive),100% (active)
CN1CCN(CCCNC(=O)C2CC(=O)N(C3CCCCC3)C2)CC1 (stereo not drawn),259,-1.7% (inactive),2.4% (inactive),98,15.5% (inactive),89.4,-0.548 (inactive),-4.3e-05 (inactive),0.00645 (inactive),14.4% (inactive),13.7% (inactive)
O=C(c1cccn2c(=O)c3cc(Cl)ccc3nc12)N1CCOCC1,488,-23.1% (inactive),10% (inactive),106,-117% (inactive),140,-0.027 (inactive),8.6e-06 (inactive),0.00457 (inactive),7.46% (inactive),19.6% (inactive)
CC(=O)c1nnn(-c2nc(N3CCCC3)nc(N(c3ccccc3)c3ccccc3)n2)c1C,558,8.9% (inactive),2.6% (inactive),109,51.9% (inactive),95.1,-0.58 (inactive),-5.5e-05 (inactive),0.00803 (inactive),15.9% (inactive),26.9% (inactive)
c1c2c(cc3sc(N4CCCCC4)nc13)OCCO2,266,-5.8% (inactive),14.4% (inactive),87.6,2.1% (inactive),88.9,-0.54 (inactive),-9.8e-06 (inactive),0.00468 (inactive),-0.203% (inactive),-45.7% (inactive)
COc1cccc(-n2nnc3c(=O)n(Cc4cccc(F)c4)cnc32)c1,421,-1.7% (inactive),-11.5% (inactive),127,-3.7% (inactive),117,-0.304 (inactive),-7e-06 (inactive),0.00737 (inactive),-8.19% (inactive),-14% (inactive)
CCOC(=O)N1CCN(C(=O)C(NS(=O)(=O)c2cccc3nsnc23)c2ccccc2)CC1 (stereo not drawn),588,1.5% (inactive),13.3% (inactive),106,51.1% (inactive),81.6,-0.599 (inactive),1.3e-05 (inactive),0.0056 (inactive),3.16% (inactive),9.73% (inactive)
Cc1cc(NC(=O)COC(=O)c2cccc(S(=O)(=O)N3CCOCC3)c2)no1,457,-26.1% (inactive),10.5% (inactive),106,67.8% (active),64.5,-0.471 (inactive),1.8e-05 (inactive),0.00706 (inactive),12.1% (inactive),24.4% (inactive)
Cc1ccc(CCNC(=O)Cn2cccc2)cc1,349,-4.8% (inactive),-1.7% (inactive),105,-38.9% (inactive),103,-0.355 (inactive),-5.5e-05 (inactive),0.00566 (inactive),12.9% (inactive),-5.93% (inactive)
NC(=O)C1(N2CCCCC2)CCN(C2CC(=O)N(Cc3cccs3)C2=O)CC1 (stereo not drawn),378,-2.6% (inactive),5.2% (inactive),82.9,-117% (inactive),84.9,-0.458 (inactive),-3.2e-05 (inactive),0.00707 (inactive),10.3% (inactive),20.4% (inactive)
CCOC(=O)CSc1nc2ccccc2c(=O)n1NC(=O)c1ccccc1,472,-5.7% (inactive),-2% (inactive),119,10.7% (inactive),92.2,-0.445 (inactive),3.6e-06 (inactive),0.00551 (inactive),1.47% (inactive),-19.8% (inactive)
CN(C)c1ccc(NC(=O)CSCc2nc3c(nnn3Cc3ccc(F)cc3)c(=O)[nH]2)cc1,579,7.1% (inactive),-8.4% (inactive),105,-72.4% (inactive),114,-0.204 (inactive),-6.4e-06 (inactive),0.00529 (inactive),10.7% (inactive),15.6% (inactive)
CCOC(=O)N1CCC(O)(c2cc(C)c(C)cc2C)CC1,494,-1.1% (inactive),-15.6% (inactive),93,-16% (inactive),112,-0.316 (inactive),-2.5e-05 (inactive),0.00607 (inactive),16.2% (inactive),-0.7% (inactive)
Cc1ccc(CNC(=O)C2CCN(S(=O)(=O)c3c(C)noc3C)CC2)cc1,475,4.8% (inactive),14% (inactive),91.5,-2.1% (inactive),104,-0.493 (inactive),8.6e-05 (inactive),0.00571 (inactive),-1.36% (inactive),6.94% (inactive)
